This is an account of results in ChEMBL document CHEMBL2163200, “Synthesis, biological evaluation, and structure-activity relationships of novel substituted N-phenyl ureidobenzenesulfonate derivatives blocking cell cycle progression in S-phase and inducing DNA double-strand breaks” (J Med Chem, 2012).

The structures appear in SMILES notation. Bounds are passed on as bounds.

Data set [1] concerns Jurkat. Description: Cell cycle arrest in human Jurkat E6-1 cells assessed as accumulation at S phase at 3.5 uM after 24 hrs by FACS flow cytometry. The data set is classed as functional. The method in brief:
(§1)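 Jurkat E6 T-lymphoblasts in RPMI 1640 with 10% FBS, 37 °C, 5% CO2. […] Chicken red blood cells were added as internal standard. Cells were fixed in ice-cold EtOH and stained with 1 μg/mL DAPI on ice for 1 h before flow cytometry of phase distribution. Vehicle control was 0.5% DMSO.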
For orientation: In flow cytometry, cells or beads pass a laser one at a time.

Data set [2] deals with Jurkat. Description: Cell cycle arrest in human Jurkat E6-1 cells assessed as accumulation at G2/M phase at 3.5 uM after 24 hrs by FACS flow cytometry. Format: functional. The method in brief: (§2)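 Jurkat E6 cells grown in RPMI 1640 with 10% FBS at 37 °C, 5% CO2. Compounds were serially diluted in medium starting 50% above the M21 IC50. 4.0 × 10^5 cells were exposed for 24 h, then washed and spiked with chicken red blood cells as internal standard. Cells were fixed in ice-cold ethanol, stained with 1 μg/mL DAPI on ice for 1 h, and phase distribution was read by flow cytometry. The control was 0.5% DMSO.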

In data set [3] the test system is M21. Description: Cytotoxicity against human M21 cells after 48 hrs by SRB assay. Format: functional, cell-based. The settings on record: M21, 48 h. The method in brief:
(§3)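 NCI sulforhodamine B protocol. Cells were grown in high-glucose DMEM with 5% FBS and seeded per well at 4 × 10^3 (HT-29), 3.5 × 10^3 (M21) or 3 × 10^3 (MCF-7), then allowed 24 h to attach. Serial dilutions from 200 μM to 780 nM final were applied in DMSO <0.5% for 48 h. Cells were fixed with cold TCA (10% final) and stained with SRB, with absorbance read at 530–568 nm. Growth inhibition was computed against day-0 plates, giving the 50% inhibitory concentration. At least two experiments in triplicate, CV <10%.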

Data set [4] concerns MCF7. Description: Cytotoxicity against human MCF7 cells after 48 hrs by SRB assay. The data set is classed as functional, cell-based. To be noted: MCF7, 48 h. The method in brief:
as §3
(In general: In SRB staining, fixed cells bind dye roughly in proportion to their protein.)

In data set [5] the test system is Jurkat. Description: Cell cycle arrest in human Jurkat E6-1 cells assessed as accumulation at G0/G1 phase at 3.5 uM after 24 hrs by FACS flow cytometry. The data set is classed as functional. The method in brief: (§4)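 Jurkat E6 cells cultured in RPMI 1640 with 10% FBS at 37 °C, 5% CO2. Compounds serially diluted in medium, starting 50% above the M21 IC50. 4.0 × 10^5 cells were exposed for 24 h. Cells were washed with PBS, chicken red blood cells added as internal standard, and fixed in ice-cold EtOH. After 1 h on ice in PBS with 1 μg/mL DAPI, phase distribution was read by flow cytometry. DMSO-treated cells served as control.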

Data set [6] concerns HT-29. Description: Cytotoxicity against human HT-29 cells after 48 hrs by SRB assay. The data set is classed as functional, cell-based. To be noted: HT-29, 48 h. An outline of the steps:
as §3

In data set [7] the test system is Jurkat. Description: Cell cycle arrest in human Jurkat E6-1 cells assessed as accumulation at G2/M phase at 43 uM after 24 hrs by FACS flow cytometry. The data set is classed as functional. An outline of the steps:
as §2

In data set [8] the test system is Jurkat. Description: Cell cycle arrest in human Jurkat E6-1 cells assessed as accumulation at G0/G1 phase at 43 uM after 24 hrs by FACS flow cytometry. Format: functional. An outline of the steps: as §4
In data set [9] the test system is Jurkat. Description: Cell cycle arrest in human Jurkat E6-1 cells assessed as accumulation at S phase at 43 uM after 24 hrs by FACS flow cytometry. Format: functional. An outline of the steps:
as §1

In data set [10] the test system is Jurkat. Description: Cell cycle arrest in human Jurkat E6-1 cells assessed as accumulation at G2/M phase at 19 uM after 24 hrs by FACS flow cytometry. The data set is classed as functional. An outline of the steps: as §2
For data set [11], the system named is Jurkat. Description: Cell cycle arrest in human Jurkat E6-1 cells assessed as accumulation at G0/G1 phase at 19 uM after 24 hrs by FACS flow cytometry. Format: functional. The method in brief:
as §4

Data set [12] concerns Jurkat. Description: Cell cycle arrest in human Jurkat E6-1 cells assessed as accumulation at S phase at 19 uM after 24 hrs by FACS flow cytometry. The data set is classed as functional. The method in brief:
as §2

Data set [13] relates to Jurkat. Description: Cell cycle arrest in human Jurkat E6-1 cells assessed as accumulation at S phase at 200 uM after 24 hrs by FACS flow cytometry. Format: functional. The method in brief:
as §2

Data set [14] deals with Jurkat. Description: Cell cycle arrest in human Jurkat E6-1 cells assessed as accumulation at G0/G1 phase at 200 uM after 24 hrs by FACS flow cytometry. Format: functional. An outline of the steps: as §4
Data set [15] has as its system Jurkat. Description: Cell cycle arrest in human Jurkat E6-1 cells assessed as accumulation at G2/M phase at 200 uM after 24 hrs by FACS flow cytometry. Format: functional. An outline of the steps:
as §2

The test system of data set [16] is HT-1080. Description: Antitumor activity against human HT1080 cells xenografted in chicken chorioallantoic membrane assessed as inhibition of tumor growth at 1 ug per egg, iv administered on day 11 measured on day 17 by CAM assay. Format: functional. An outline of the steps:
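HT-1080 fibrosarcoma cells (3.5 × 105/egg) were applied onto freshly exposed CAM of fertilized chicken eggs. On day 11, drug from a DMSO stock was diluted in Cremophor EL/99% ethanol/PBS (1/1/14 v/v) and 100 μL was injected into a vein under the CAM. Groups of 10–12 eggs were kept to day 17, embryos were euthanized at 4 °C for ≥4 h, and tumor wet weight was recorded.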
(In general: A xenograft is tissue or cells of one species grown in another, often human tumour cells in immunodeficient mice.)

Data set [17] can be described thus: Toxicity in fertilized chicken embryo assessed as mortality rate at 1 ug per egg, iv administered on day 11 measured on day 17 by CAM assay. Format: organism-based, Gallus gallus. The settings on record: in vivo, read-out: Activity. The method in brief: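 Fertilized chicken eggs grafted on the CAM with HT-1080 cells (3.5 × 105/egg) received a 100 μL intravenous injection under the CAM on day 11. The drug was diluted in Cremophor EL/99% ethanol/PBS (1/1/14 v/v). Groups held 10–12 eggs and were incubated until day 17, when dead embryos and signs of toxicity were counted per group.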

The subject of data set [18] is Jurkat. Description: Cell cycle arrest in human Jurkat E6-1 cells assessed as accumulation at G0/G1 phase at 176 uM after 24 hrs by FACS flow cytometry. Format: functional. An outline of the steps: as §4
Data set [19] concerns Jurkat. Description: Cell cycle arrest in human Jurkat E6-1 cells assessed as accumulation at G2/M phase at 176 uM after 24 hrs by FACS flow cytometry. The data set is classed as functional. The method in brief: as §2
Data set [20] has as its system Jurkat. Description: Cell cycle arrest in human Jurkat E6-1 cells assessed as accumulation at S phase at 176 uM after 24 hrs by FACS flow cytometry. Format: functional. The method in brief:
as §2

Regarding `CCNC(=O)Nc1ccc(S(=O)(=O)Oc2ccc(O)cc2)cc1`, the Activity in data set [1] was found to be 63%; in data set [2], 16%; in data set [5], 21%. The IC50 was 4.3 µM in [3], 8 µM in [4] and 12 µM in [6].

With `CCNC(=O)Nc1cccc(S(=O)(=O)Nc2ccccc2CC)c1`, the results for the Activity in data set [7], in data set [8] and in data set [9] were 19%, 40% and 41%, respectively. In addition, the results for the 50% inhibitory concentration (IC50) in data set [3], in data set [4] and in [6] were > 100 µM, 48 µM and 15 µM, respectively.

In the case of `Cc1ccc(OS(=O)(=O)c2ccc(NC(=O)NCCCl)cc2)cc1`, the Activity in data set [10] came to 11%; in data set [11] it was 32%; in [12], 57%. In addition, the IC50 in [3] came to 21 µM; in [4], 33 µM; in data set [6], 30 µM.

For the compound `CCc1ccccc1OS(=O)(=O)c1cccc(NC(=O)NCCCl)c1`, the values for the IC50 in data set [3], in data set [4] and in data set [6] were 4.8 µM, 5.3 µM and 4.3 µM, respectively.

For the compound `CCc1ccccc1NS(=O)(=O)c1ccc(NC(=O)NCCCCl)cc1`, the Activity in data set [13] is 39%; in [14] it was 45%; in data set [15], 16%. The IC50 in [3], in data set [4] and in data set [6] was > 200 µM each time.

Regarding `CCc1ccccc1NS(=O)(=O)c1cccc(NC(=O)NCCCCl)c1`, the figures for the Activity in data set [13], in data set [14] and in [15] were 35%, 50% and 15%, respectively. Further, the IC50 in data set [3] was > 200 µM; in data set [4], 43 µM; in data set [6] it was 96 µM.

Regarding `COc1ccc(/C=C\c2cc(OC)c(OC)c(OC)c2)cc1O` [COMBRETASTATIN A4], the TGI in [16] is listed as 49%. Moreover, the mortality at 6 days in [17] was 21%.

With `Cc1ccccc1NS(=O)(=O)c1ccc(NC(=O)NCCCCl)cc1`, the Activity in data set [13] is given as 38%; in data set [14], 47%; in data set [15], 15%. Besides, the values for the IC50 in [3], in data set [4] and in data set [6] were > 200 µM, > 200 µM and 64 µM, respectively.

For the compound `CCNC(=O)Nc1ccc(S(=O)(=O)Nc2ccccc2C)cc1`, the Activity in [18] turned out to be 31%; in data set [19], 14%; in data set [20], 55%. In addition, the IC50 in data set [3], in [4] and in data set [6] was > 200 µM in each case.

In general, IC50 refers to the midpoint of a concentration-inhibition curve. High values mean a need for much substance, low ones inhibition by little substance. For orientation: TGI means how far tumour growth fell short of that in controls.
